This note sets out measurements from ChEMBL document CHEMBL3085688, “Thiazole-aminopiperidine hybrid analogues: design and synthesis of novel Mycobacterium tuberculosis GyrB inhibitors” (Eur J Med Chem, 2013).

Converted amounts (≈) assume the structure as drawn. The source made the active and inactive calls.

Data set [1] in a line: Cytotoxicity against mouse RAW264.7 cells at 50 uM after 72 hrs by MTT assay. In kind it is cell-based. The following applies: read-out: INH. The procedure, abridged:
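RAW 264.7 cells were exposed to compounds for 72 h. Viability was scored by cellular MTT conversion to formazan.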
In general terms: Tetrazolium dyes change colour on reduction, which living cells bring about.

Data set [2] has as its system Mycobacterium tuberculosis. The data set can be described thus: Antimycobacterial activity against Mycobacterium tuberculosis H37Rv after 7 days by MABA assay. The following applies: 168 h. In kind it is functional. The procedure, abridged:
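M. tuberculosis H37Rv in 7H9-S medium with OADC, adjusted to McFarland No. 1 and diluted 1:20 for inoculum. Drugs were diluted in 7H9-S at four-fold the highest final concentration, then serially two-fold diluted in plates alongside drug-free growth and sterile controls. Alamar blue microplate read-out.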
(The colour change of resazurin is a common sign of viable cells or microbes.)

In another data set the target is DNA gyrase subunit B (Mycobacterium smegmatis, UniProt P0C559). The data set can be described thus: Inhibition of Mycobacterium smegmatis GyrB ATPase activity expressed in Escherichia coli BL21 (DE3) after 2 hrs. On the set-up: species or system Mycolicibacterium smegmatis.
For the next data set, the system named is Staphylococcus aureus. Put plainly: Inhibition of Staphylococcus aureus GyrB.
Data set [3] deals with DNA gyrase subunit A/DNA gyrase subunit B (Mycobacterium tuberculosis (strain ATCC 25618 / H37Rv), UniProt P9WG45+P9WG47). Put plainly: Inhibition of Mycobacterium tuberculosis DNA gyrase super coiling activity of relaxed pBR322 using ethidium bromide staining by agarose gel electrophoresis.
A further data set concerns Escherichia coli. Put plainly: Inhibition of Escherichia coli DNA gyrase.

DNA gyrase subunit B, sequence (P0C559 whole entry): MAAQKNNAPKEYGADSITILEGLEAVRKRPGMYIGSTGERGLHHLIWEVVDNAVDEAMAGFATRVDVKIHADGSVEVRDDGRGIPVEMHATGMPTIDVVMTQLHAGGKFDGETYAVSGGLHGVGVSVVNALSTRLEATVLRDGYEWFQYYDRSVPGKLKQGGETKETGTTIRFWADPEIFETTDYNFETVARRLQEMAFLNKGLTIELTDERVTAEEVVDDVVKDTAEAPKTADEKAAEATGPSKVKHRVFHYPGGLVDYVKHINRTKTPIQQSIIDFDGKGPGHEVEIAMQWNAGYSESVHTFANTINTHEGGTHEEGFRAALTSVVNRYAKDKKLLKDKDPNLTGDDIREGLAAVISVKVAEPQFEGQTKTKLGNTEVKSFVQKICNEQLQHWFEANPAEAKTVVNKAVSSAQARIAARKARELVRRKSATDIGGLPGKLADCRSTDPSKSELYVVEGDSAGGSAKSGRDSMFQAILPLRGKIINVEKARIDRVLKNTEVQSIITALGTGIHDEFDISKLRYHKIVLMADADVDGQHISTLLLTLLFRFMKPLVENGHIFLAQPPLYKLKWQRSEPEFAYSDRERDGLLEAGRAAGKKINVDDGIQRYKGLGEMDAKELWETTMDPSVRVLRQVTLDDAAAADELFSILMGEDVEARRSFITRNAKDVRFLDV
DNA gyrase subunit A/DNA gyrase subunit B, sequence (P9WG45 whole entry): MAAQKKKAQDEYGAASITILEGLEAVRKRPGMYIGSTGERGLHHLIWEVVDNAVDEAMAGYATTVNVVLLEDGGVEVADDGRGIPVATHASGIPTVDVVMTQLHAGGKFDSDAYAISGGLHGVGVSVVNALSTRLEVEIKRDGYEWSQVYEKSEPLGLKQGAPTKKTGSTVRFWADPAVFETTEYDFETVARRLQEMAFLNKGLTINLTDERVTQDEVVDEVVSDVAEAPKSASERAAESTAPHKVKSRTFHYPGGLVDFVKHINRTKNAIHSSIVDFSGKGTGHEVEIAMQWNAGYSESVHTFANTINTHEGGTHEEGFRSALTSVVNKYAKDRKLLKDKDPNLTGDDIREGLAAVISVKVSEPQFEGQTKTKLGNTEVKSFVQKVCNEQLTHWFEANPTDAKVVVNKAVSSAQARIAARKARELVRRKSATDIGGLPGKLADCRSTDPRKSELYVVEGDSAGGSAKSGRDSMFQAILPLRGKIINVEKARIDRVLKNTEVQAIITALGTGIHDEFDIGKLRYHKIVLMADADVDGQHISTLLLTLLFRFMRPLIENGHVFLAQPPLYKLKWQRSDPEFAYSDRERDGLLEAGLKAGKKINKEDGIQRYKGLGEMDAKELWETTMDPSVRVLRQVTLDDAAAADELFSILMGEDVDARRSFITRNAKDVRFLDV
DNA gyrase subunit A/DNA gyrase subunit B, sequence (P9WG47 whole entry): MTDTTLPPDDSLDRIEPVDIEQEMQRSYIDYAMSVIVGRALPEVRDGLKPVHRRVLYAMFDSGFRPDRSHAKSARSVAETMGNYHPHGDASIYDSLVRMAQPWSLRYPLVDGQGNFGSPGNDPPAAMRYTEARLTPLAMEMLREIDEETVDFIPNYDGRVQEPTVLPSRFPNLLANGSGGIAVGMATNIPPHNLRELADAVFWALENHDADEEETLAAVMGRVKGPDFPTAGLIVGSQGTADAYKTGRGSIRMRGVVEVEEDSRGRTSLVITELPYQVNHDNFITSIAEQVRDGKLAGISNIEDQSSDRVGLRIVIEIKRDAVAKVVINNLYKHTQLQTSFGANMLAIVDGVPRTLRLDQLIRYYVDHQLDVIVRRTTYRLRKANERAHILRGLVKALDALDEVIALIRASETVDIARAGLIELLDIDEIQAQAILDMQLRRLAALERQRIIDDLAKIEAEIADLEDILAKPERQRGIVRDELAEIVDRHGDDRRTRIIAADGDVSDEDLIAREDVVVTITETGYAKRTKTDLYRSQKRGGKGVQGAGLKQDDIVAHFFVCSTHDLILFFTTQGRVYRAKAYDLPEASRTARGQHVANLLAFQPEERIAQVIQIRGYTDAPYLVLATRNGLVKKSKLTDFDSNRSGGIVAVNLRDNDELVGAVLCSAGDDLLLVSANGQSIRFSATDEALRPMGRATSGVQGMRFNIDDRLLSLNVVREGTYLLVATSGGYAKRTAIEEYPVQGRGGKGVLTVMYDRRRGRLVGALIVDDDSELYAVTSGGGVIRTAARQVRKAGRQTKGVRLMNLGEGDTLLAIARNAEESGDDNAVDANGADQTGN

As usually defined, the MIC is the smallest concentration in the dilution series that meets the test's criterion for growth inhibition. Low readings indicate greater potency, high ones weaker potency. As to `CCOC(=O)c1sc(-c2ccncc2)nc1N1CCC(NCc2ccc(F)cc2)CC1`, the cytotoxicity at 72 h, 50 µM in data set [1] was determined as 17.4%. The same compound came in with an MIC in data set [2] of 56.8 µM (≈ 25 µg/mL).

For `CCOC(=O)c1sc(-c2ccccn2)nc1N1CCC(NCc2ccc(Cl)cc2Cl)CC1`, the cytotoxicity at 72 h, 50 µM in data set [1] was determined as 18.6%. Further, in data set [2], the minimal inhibitory concentration (MIC) is 50.9 µM (≈ 25 µg/mL).

The IC50 is the concentration that gives 50% inhibition. For the compound `CCOC(=O)c1sc(-c2ccccn2)nc1N1CCC(NCc2cccc(C(F)(F)F)c2)CC1`, in data set [1], the cytotoxicity at 72 h, 50 µM amounted to 19.2%. Besides, in data set [2], the lowest concentration to inhibit growth (MIC) was 25.5 µM (≈ 12.5 µg/mL). Further, the half-maximal inhibitory concentration (IC50) against DNA gyrase subunit B was 29.1 µM. The inhibition entry in the data set on Staphylococcus aureus was “inactive”.

For `CCOC(=O)c1sc(-c2ccncc2)nc1N1CCC(NCc2ccc(C(F)(F)F)cc2)CC1`, the cytotoxicity at 72 h, 50 µM in data set [1] stood at 18.1%. This compound also yielded a minimum inhibitory concentration (MIC) in data set [2] of 102 µM (≈ 50 µg/mL).

For `CCOC(=O)c1sc(-c2ccccc2)nc1N1CCC(NCc2ccc(F)cc2)CC1`, the figures for the IC50 (in data set [3]; against DNA gyrase subunit B) were 27.1 µM and 24 µM, respectively. The inhibition result in the data set on Escherichia coli and in the data set with Staphylococcus aureus was “inactive” throughout. Moreover, the cytotoxicity at 72 h, 50 µM in data set [1] was found to be 6.23%. This compound displayed an MIC in data set [2] of 28.4 µM (≈ 12.5 µg/mL).

Take `CCOC(=O)c1sc(-c2ccccc2)nc1N1CCC(NCc2ccc(Cl)cc2Cl)CC1`: the cytotoxicity at 72 h, 50 µM in data set [1] worked out at 9.43%. Also, in data set [2], the MIC amounted to 51 µM (≈ 25 µg/mL).

For the compound `CCOC(=O)c1sc(-c2ccccn2)nc1N1CCC(NCc2ccc(F)cc2)CC1`, in data set [1], the cytotoxicity at 72 h, 50 µM was determined as 12.6%. In data set [2], this compound registered an MIC of 28.4 µM (≈ 12.5 µg/mL).

Take `CO[C@@H]1[C@@H](OC(N)=O)[C@@H](O)[C@H](Oc2ccc3c(O)c(NC(=O)c4ccc(O)c(CC=C(C)C)c4)c(=O)oc3c2C)OC1(C)C` [NOVOBIOCIN]: the inhibition result with Escherichia coli and in the data set with Staphylococcus aureus was “inactive” each time. Also, the minimal inhibitory concentration (MIC) in data set [2] was more than 200 µM.

As for `CCOC(=O)c1sc(-c2ccccc2)nc1N1CCC(NCc2ccc(OC)cc2)CC1`, in data set [1], the cytotoxicity at 72 h, 50 µM came out at 8.4%. In data set [2], this compound registered a minimum inhibitory concentration (MIC) of more than 111 µM.

For the compound `CCOC(=O)c1sc(-c2ccccc2)nc1N1CCC(NCc2ccc(OCc3ccccc3)cc2)CC1`, the cytotoxicity at 72 h, 50 µM in data set [1] was determined as 18.4%. The compound also had an MIC in data set [2] of 47.4 µM (≈ 25 µg/mL).

For `CCOC(=O)c1sc(-c2ccccn2)nc1N1CCC(NCc2ccccc2)CC1`, in data set [1], the cytotoxicity at 72 h, 50 µM was determined as 14.6%. This compound also registered an MIC in data set [2] of 59.2 µM (≈ 25 µg/mL).

Take `CCOC(=O)c1sc(-c2ccccc2)nc1N1CCC(NCc2ccccc2)CC1`: in data set [1], the cytotoxicity at 72 h, 50 µM turned out to be 11.7%. For the same compound, the MIC in data set [2] turned out to be 119 µM (≈ 50 µg/mL).

Consider `CCOC(=O)c1sc(-c2ccccn2)nc1N1CCC(NCc2ccc(Cl)c(Cl)c2)CC1`, for which the cytotoxicity at 72 h, 50 µM in data set [1] is 30.1%. Also, the MIC in data set [2] is more than 102 µM.

Take `CCOC(=O)c1sc(-c2ccncc2)nc1N1CCC(NCc2ccc(Cl)c(Cl)c2)CC1`: in data set [1], the cytotoxicity at 72 h, 50 µM worked out at 32.2%. The compound further gave a minimal inhibitory concentration (MIC) in data set [2] of 102 µM (≈ 50 µg/mL).

With `CCOC(=O)c1sc(-c2ccccc2)nc1N1CCC(NCc2ccc(Cl)c(Cl)c2)CC1`, the cytotoxicity at 72 h, 50 µM in data set [1] amounted to 18.1%. The compound further returned a minimum inhibitory concentration (MIC) in data set [2] of more than 102 µM.

Regarding `CCOC(=O)c1sc(-c2ccncc2)nc1N1CCC(NCc2ccc(OCc3ccccc3)cc2)CC1`, the cytotoxicity at 72 h, 50 µM in data set [1] worked out at 8.04%. Also, the MIC in data set [2] is 47.3 µM (≈ 25 µg/mL).

For the compound `CCOC(=O)c1sc(-c2ccccn2)nc1N1CCC(NCc2ccc(OC)cc2)CC1`, the cytotoxicity at 72 h, 50 µM in data set [1] worked out at 4.62%. In addition, in data set [2], the minimum inhibitory concentration (MIC) came out at 55.2 µM (≈ 25 µg/mL).

As for `CCOC(=O)c1sc(-c2ccncc2)nc1N1CCC(NCc2ccc(OC)cc2)CC1`, the cytotoxicity at 72 h, 50 µM in data set [1] came out at 16.1%. In data set [2], this compound showed an MIC of 110 µM (≈ 50 µg/mL).

`CCOC(=O)c1sc(-c2ccccn2)nc1N1CCC(NCc2ccc(C(F)(F)F)cc2)CC1`: in data set [1], the cytotoxicity at 72 h, 50 µM amounted to 14.6%. The lowest concentration to inhibit growth in data set [2] (MIC) was 51 µM (≈ 25 µg/mL).

For `CCOC(=O)c1sc(-c2ccccc2)nc1N1CCC(NCc2cccc(C(F)(F)F)c2)CC1`, the cytotoxicity at 72 h, 50 µM in data set [1] is 28.1%. In data set [2], this compound returned an MIC of 102 µM (≈ 50 µg/mL). Besides, it took 26.9 µM to reach half-maximal inhibition against DNA gyrase subunit B (IC50). Also, the inhibition entry in the data set on Staphylococcus aureus is “inactive”.

Regarding `CCOC(=O)c1sc(-c2ccncc2)nc1N1CCC(NCc2cccc(C(F)(F)F)c2)CC1`, in data set [1], the cytotoxicity at 72 h, 50 µM stood at 14.3%. Further, the lowest concentration to inhibit growth in data set [2] (MIC) was 51 µM (≈ 25 µg/mL).

Regarding `CCOC(=O)c1sc(-c2ccccn2)nc1N1CCC(NCc2ccc(OCc3ccccc3)cc2)CC1`, the cytotoxicity at 72 h, 50 µM in data set [1] turned out to be 12.8%. The compound further returned a minimal inhibitory concentration (MIC) in data set [2] of 47.3 µM (≈ 25 µg/mL).

As for `CCOC(=O)c1sc(-c2ccccc2)nc1N1CCC(NCc2ccc(C(F)(F)F)cc2)CC1`, in data set [1], the cytotoxicity at 72 h, 50 µM worked out at 22.7%. In addition, the MIC in data set [2] is 102 µM (≈ 50 µg/mL).

Regarding `CCOC(=O)c1sc(-c2ccncc2)nc1N1CCC(NCc2ccc(Cl)cc2Cl)CC1`, the cytotoxicity at 72 h, 50 µM in data set [1] was 18.4%. In data set [2], this compound yielded a minimum inhibitory concentration (MIC) of 25.4 µM (≈ 12.5 µg/mL). Besides, the IC50 against DNA gyrase subunit B was determined as 27.1 µM. In addition, the inhibition result in the data set with Staphylococcus aureus is “inactive”.

On to `CCOC(=O)c1sc(-c2ccncc2)nc1N1CCC(NCc2ccccc2)CC1`, for which the cytotoxicity at 72 h, 50 µM in data set [1] stood at 10.8%. The MIC in data set [2] turned out to be 59.2 µM (≈ 25 µg/mL).
